Holding throughout (assay type): functional
One test relates to Candida albicans. Nature of the test: Antifungal activity against Candida albicans after 24 hrs by microbroth dilution method. In outline:
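Broth microdilution following NCCLS methods, with drug dilutions in growth medium. Inoculated plates were incubated at 35 C and read at 24 h. MIC80 is the first well showing roughly 80% less growth than the drug-free well. Fluconazole and itraconazole served as positive controls.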
For orientation: Broth dilution looks for growth in wells or tubes with falling amounts of substance.

The test system of a further test is Candida parapsilosis. Nature of the test: Antifungal activity against Candida parapsilosis ATCC 22019 by micro-broth dilution method. The conditions noted are these: Lodderomyces parapsilosis. The procedure, abridged:
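Candida parapsilosis ATCC22019 was the quality-control strain tested in every assay. Microbroth dilution followed NCCLS methods, with incubation at 35 C in growth medium. MIC80 is the first well with about 80% growth reduction relative to the drug-free control. Fluconazole and itraconazole were the positive controls.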

Another test relates to Cryptococcus neoformans. Put plainly: Antifungal activity against Cryptococcus neoformans after 72 hrs by micro-broth dilution method. In outline:
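Cryptococcus neoformans was tested by NCCLS broth microdilution, with drug diluted in growth medium and incubation at 35 C. MIC was read at 72 h as MIC80, the first well with about 80% growth reduction compared with the drug-free well. Fluconazole and itraconazole were the positive controls.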

The test system of a further test is Candida tropicalis. Nature of the test: Antifungal activity against Candida tropicalis by micro-broth dilution method. The procedure, abridged:
(§1)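 NCCLS microbroth dilution: drugs diluted in growth medium, inoculated, then incubated at 35 C. The endpoint was MIC80, the first well with approximately 80% less growth than the drug-free well. Fluconazole and itraconazole were run as positive controls.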

In a further test the test system is Pichia kudriavzevii. Put plainly: Antifungal activity against Candida krusei ATCC 6258 by micro-broth dilution method. The procedure, abridged:
as §1

In the next test the test system is Nakaseomyces glabratus. Put plainly: Antifungal activity against Torulopsis glabrata by micro-broth dilution method. The procedure, abridged: as §1

Converted amounts (≈) assume the structure as drawn.

Consider `OC(CN1CCN(c2ccc(/N=C/c3ccc(Cl)c(Cl)c3)cc2)CC1)(Cn1cncn1)c1ccc(F)cc1F` (stereo not drawn), for which the MIC80 – broadly, the lowest concentration that inhibits either 80% of growth or 80% of the strains tested, depending on the study – is 1 µg/mL (≈ 1.75 µM) in the test with Candida albicans; 8 µg/mL (≈ 14 µM) against Candida parapsilosis; > 64 µg/mL in the test with Cryptococcus neoformans; > 64 µg/mL against Candida tropicalis; 16 µg/mL (≈ 28 µM) against Pichia kudriavzevii; > 64 µg/mL against Nakaseomyces glabratus.
With `Cc1ccc(/C=N/c2ccc(N3CCN(CC(O)(Cn4cncn4)c4ccc(F)cc4F)CC3)cc2)cc1` (stereo not drawn), the MIC80 in the test on Candida albicans is 1 µg/mL (≈ 1.94 µM); in the test with Candida parapsilosis, 2 µg/mL (≈ 3.87 µM); against Cryptococcus neoformans it was > 64 µg/mL; in the test with Candida tropicalis, > 64 µg/mL; in the test on Pichia kudriavzevii, 4 µg/mL (≈ 7.74 µM); in the test on Nakaseomyces glabratus, 16 µg/mL (≈ 31 µM).
`O=[N+]([O-])c1cccc(/C=N/c2ccc(N3CCN(CC(O)(Cn4cncn4)c4ccc(F)cc4F)CC3)cc2)c1` (stereo not drawn): the MIC80 is 64 µg/mL (≈ 117 µM) in the test on Candida albicans; 4 µg/mL (≈ 7.31 µM) in the test with Candida parapsilosis; 16 µg/mL (≈ 29.2 µM) against Cryptococcus neoformans; > 64 µg/mL against Candida tropicalis; 8 µg/mL (≈ 14.6 µM) against Pichia kudriavzevii; 4 µg/mL (≈ 7.31 µM) against Nakaseomyces glabratus.
As to `OC(CN1CCN(c2ccc(/N=C/c3ccc(Br)cc3)cc2)CC1)(Cn1cncn1)c1ccc(F)cc1F` (stereo not drawn), the MIC80 was 64 µg/mL (≈ 110 µM) against Candida albicans; 2 µg/mL (≈ 3.44 µM) against Candida parapsilosis; 32 µg/mL (≈ 55 µM) in the test on Cryptococcus neoformans; > 64 µg/mL in the test with Candida tropicalis; 8 µg/mL (≈ 13.8 µM) against Pichia kudriavzevii; > 64 µg/mL with Nakaseomyces glabratus.
As to `OC(CN1CCN(c2ccc(/N=C/c3ccc(F)cc3)cc2F)CC1)(Cn1cncn1)c1ccc(F)cc1F` (stereo not drawn), the MIC80 is 4 µg/mL (≈ 7.43 µM) in the test on Candida albicans; 32 µg/mL (≈ 59.4 µM) in the test on Candida parapsilosis; 8 µg/mL (≈ 14.9 µM) in the test with Cryptococcus neoformans; > 64 µg/mL in the test on Candida tropicalis; 8 µg/mL (≈ 14.9 µM) against Pichia kudriavzevii; 8 µg/mL (≈ 14.9 µM) against Nakaseomyces glabratus.
`Cc1ccc(/C=N/c2ccc(N3CCN(CC(O)(Cn4cncn4)c4ccc(F)cc4F)CC3)c(F)c2)cc1` (stereo not drawn): the MIC80 in the test with Candida albicans is 16 µg/mL (≈ 29.9 µM); against Candida parapsilosis it was 32 µg/mL (≈ 59.9 µM); against Cryptococcus neoformans it was 8 µg/mL (≈ 15 µM); against Candida tropicalis it was > 64 µg/mL; with Pichia kudriavzevii, 16 µg/mL (≈ 29.9 µM); against Nakaseomyces glabratus, 16 µg/mL (≈ 29.9 µM).
For the compound `OC(CN1CCN(c2ccc(/N=C/c3ccc(OCc4cccc(Cl)c4)cc3)cc2)CC1)(Cn1cncn1)c1ccc(F)cc1F` (stereo not drawn), the MIC80 was > 64 µg/mL in the test with Candida albicans; 16 µg/mL (≈ 24.9 µM) with Candida parapsilosis; 64 µg/mL (≈ 99.5 µM) in the test with Cryptococcus neoformans; > 64 µg/mL with Candida tropicalis; 32 µg/mL (≈ 49.8 µM) with Pichia kudriavzevii; 2 µg/mL (≈ 3.11 µM) in the test on Nakaseomyces glabratus.
With `COc1cccc(/C=N/c2ccc(N3CCN(CC(O)(Cn4cncn4)c4ccc(F)cc4F)CC3)cc2)c1O` (stereo not drawn), the MIC80 was > 64 µg/mL against Candida albicans; 4 µg/mL (≈ 7.29 µM) with Candida parapsilosis; 64 µg/mL (≈ 117 µM) with Cryptococcus neoformans; > 64 µg/mL against Candida tropicalis; 16 µg/mL (≈ 29.2 µM) against Pichia kudriavzevii; 16 µg/mL (≈ 29.2 µM) with Nakaseomyces glabratus.
On to `O=[N+]([O-])c1ccc(/C=N/c2ccc(N3CCN(CC(O)(Cn4cncn4)c4ccc(F)cc4F)CC3)cc2)cc1` (stereo not drawn), for which the MIC80 is > 64 µg/mL in the test on Candida albicans; 4 µg/mL (≈ 7.31 µM) against Candida parapsilosis; > 64 µg/mL in the test on Cryptococcus neoformans; > 64 µg/mL in the test on Candida tropicalis; 4 µg/mL (≈ 7.31 µM) in the test with Pichia kudriavzevii; 8 µg/mL (≈ 14.6 µM) in the test on Nakaseomyces glabratus.
`OC(CN1CCN(c2ccc(/N=C/c3ccc(Cl)cc3Cl)cc2)CC1)(Cn1cncn1)c1ccc(F)cc1F` (stereo not drawn): the MIC80 against Candida albicans is > 64 µg/mL; in the test on Candida parapsilosis, 8 µg/mL (≈ 14 µM); against Cryptococcus neoformans it was 64 µg/mL (≈ 112 µM); against Candida tropicalis it was > 64 µg/mL; with Pichia kudriavzevii it was 8 µg/mL (≈ 14 µM); with Nakaseomyces glabratus, 8 µg/mL (≈ 14 µM).
Regarding `OC(CN1CCN(c2ccc(/N=C/c3ccc(Cl)cc3)cc2)CC1)(Cn1cncn1)c1ccc(F)cc1F` (stereo not drawn), the MIC80 with Candida albicans was 0.5 µg/mL (≈ 0.931 µM); in the test with Candida parapsilosis it was 1 µg/mL (≈ 1.86 µM); in the test with Cryptococcus neoformans, 32 µg/mL (≈ 59.6 µM); against Candida tropicalis, > 64 µg/mL; against Pichia kudriavzevii it was 4 µg/mL (≈ 7.45 µM); in the test with Nakaseomyces glabratus, > 64 µg/mL.
For `OC(CN1CCN(c2ccc(/N=C/c3ccc(F)cc3)cc2)CC1)(Cn1cncn1)c1ccc(F)cc1F` (stereo not drawn), the MIC80 against Candida albicans is 64 µg/mL (≈ 123 µM); in the test on Candida parapsilosis, 2 µg/mL (≈ 3.84 µM); against Cryptococcus neoformans it was 4 µg/mL (≈ 7.68 µM); with Candida tropicalis, > 64 µg/mL; against Pichia kudriavzevii, 16 µg/mL (≈ 30.7 µM); with Nakaseomyces glabratus, > 64 µg/mL.
Regarding `OC(Cn1cncn1)(Cn1cncn1)c1ccc(F)cc1F` [FLUCONAZOLE], the MIC80 came to 1 µg/mL (≈ 3.27 µM) with Candida albicans; 4 µg/mL (≈ 13.1 µM) in the test on Candida parapsilosis; 32 µg/mL (≈ 104 µM) against Cryptococcus neoformans; 64 µg/mL (≈ 209 µM) in the test on Candida tropicalis; 8 µg/mL (≈ 26.1 µM) against Pichia kudriavzevii; 8 µg/mL (≈ 26.1 µM) in the test on Nakaseomyces glabratus.
With `OC(CN1CCN(c2ccc(/N=C/c3ccc(Br)cc3)cc2F)CC1)(Cn1cncn1)c1ccc(F)cc1F` (stereo not drawn), the MIC80 in the test with Candida albicans was 32 µg/mL (≈ 53.4 µM); against Candida parapsilosis, 8 µg/mL (≈ 13.3 µM); with Cryptococcus neoformans, 32 µg/mL (≈ 53.4 µM); with Candida tropicalis, > 64 µg/mL; against Pichia kudriavzevii, 8 µg/mL (≈ 13.3 µM); in the test with Nakaseomyces glabratus, 16 µg/mL (≈ 26.7 µM).
As for `OC(CN1CCN(c2ccc(/N=C/c3ccc(Cl)cc3)cc2F)CC1)(Cn1cncn1)c1ccc(F)cc1F` (stereo not drawn), the MIC80 is 16 µg/mL (≈ 28.8 µM) against Candida albicans; 16 µg/mL (≈ 28.8 µM) in the test on Candida parapsilosis; 32 µg/mL (≈ 57.7 µM) against Cryptococcus neoformans; > 64 µg/mL against Candida tropicalis; 16 µg/mL (≈ 28.8 µM) in the test with Pichia kudriavzevii; 32 µg/mL (≈ 57.7 µM) against Nakaseomyces glabratus.
For `OC(CN1CCN(c2ccc(/N=C/c3ccc(OCc4ccccc4)cc3)cc2)CC1)(Cn1cncn1)c1ccc(F)cc1F` (stereo not drawn), the MIC80 is 64 µg/mL (≈ 105 µM) with Candida albicans; > 64 µg/mL in the test on Candida parapsilosis; 16 µg/mL (≈ 26.3 µM) with Cryptococcus neoformans; > 64 µg/mL with Candida tropicalis; 8 µg/mL (≈ 13.1 µM) against Pichia kudriavzevii; 32 µg/mL (≈ 52.6 µM) against Nakaseomyces glabratus.
Take `OC(CN1CCN(c2ccc(/N=C/c3ccc4c(c3)OCO4)cc2)CC1)(Cn1cncn1)c1ccc(F)cc1F` (stereo not drawn): the MIC80 against Candida albicans was 16 µg/mL (≈ 29.3 µM); in the test with Candida parapsilosis, 2 µg/mL (≈ 3.66 µM); against Cryptococcus neoformans, 32 µg/mL (≈ 58.5 µM); with Candida tropicalis, > 64 µg/mL; with Pichia kudriavzevii it was 4 µg/mL (≈ 7.32 µM); in the test with Nakaseomyces glabratus it was 16 µg/mL (≈ 29.3 µM).
In the case of `Oc1ccc(/C=N/c2ccc(N3CCN(CC(O)(Cn4cncn4)c4ccc(F)cc4F)CC3)cc2)cc1` (stereo not drawn), the MIC80 with Candida albicans was 32 µg/mL (≈ 61.7 µM); with Candida parapsilosis, 1 µg/mL (≈ 1.93 µM); in the test with Cryptococcus neoformans it was 4 µg/mL (≈ 7.71 µM); against Candida tropicalis, > 64 µg/mL; in the test on Pichia kudriavzevii, 4 µg/mL (≈ 7.71 µM); against Nakaseomyces glabratus, 8 µg/mL (≈ 15.4 µM).

For the origin of these results see ChEMBL document CHEMBL1146345, “Synthesis and evaluation of novel 1-(1H-1,2,4-triazol-1-yl)-2-(2,4-difluorophenyl)-3-[(4-substitutedphenyl)-piperazin-1-yl]-propan-2-ols as antifungal agents” (2007).
